# Experimental data published in ChEMBL document CHEMBL1124463, “Retinobenzoic acids. 3. Structure-activity relationships of retinoidal azobenzene-4-carboxylic acids and stilbene-4-carboxylic acids” (1989).
# Activity calls are given as the source filed them. The calls are words filed in the database; no cut-off is given here.
# Assays:
# HL-60 [1] = test: The ability to induce differentiation of human promyelocytic leukemia HL-60 cell line to mature granulocyte; type: functional; details: read-out: ED50 (the source's name)
# How it was run: (§1)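 HL-60 cells in RPMI1640 with 5% FCS, ethanol stocks at 0.2 mM, final ethanol <0.5%, seeded at ~8 × 10^4 cells/mL and exposed 4 days across 5 orders of concentration. Cells were then incubated 20 min at 37 °C with an equal volume of PBS containing 0.2% NBT and 200 ng/mL TPA. Formazan-positive cells were counted (≥200 cells). ED50 from NBT data; ≥3 repeats.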
# HL-60 [2] = test: The ability to induce differentiation of HL-60 cells relative to that of retinoic acid; type: functional, Homo sapiens
# How it was run: (§2)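 HL-60 cells from suspension culture in RPMI1640 with 5% FCS and antibiotics, 37 °C, 5% CO2. Compounds were dissolved in ethanol at 0.2 mM (stock), with final ethanol below 0.5%, and added to cells seeded at about 8 × 10^4 cells/mL for 4 days. Retinoic acid was run concurrently. Value is the ED50 ratio of retinoic acid to compound, with ED50 taken from NBT-reduction data.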
# HL-60 [3] = test: The ability to induce differentiation of human promyelocytic leukemia HL-60 cell line to mature granulocyte was determined in a NBT reduction assay; IA= Inactive; type: functional, cell-based; how it was run: as §1
# HL-60 [4] = test: The ability to induce differentiation of human promyelocytic leukemia HL-60 cell line to mature granulocyte was determined in a NBT reduction assay; Maximum cellular response to compound is less than half of that of retinoic acid.; type: functional; details: read-out: ED50 (the source's name); how it was run: as §1
# HL-60 [5] = test: Activity to differentiate HL-60 cells relative to that of retinoic acid; type: functional, Homo sapiens; how it was run: as §2
# HL-60 [6] = test: The ability to induce differentiation of human promyelocytic leukemia HL-60 cell line to mature granulocyte was determined in a NBT reduction assay; NA means inactive.; type: functional, cell-based; how it was run: as §1
# HL-60 [7] = test: The ability to induce differentiation of human promyelocytic leukemia HL-60 cell line to mature granulocyte was determined in a NBT reduction assay; IA= Inactive at >10e-6; type: functional, cell-based; how it was run: as §1
SMILES,EC50 (HL-60 [1]) [nM],Relative activity (HL-60 [2]),further results
CC(C)(C)c1ccc(C2OC2c2ccc(C(=O)O)cc2)cc1 (stereo unspecified),> 1000,< 0.01,–
O=C(O)c1ccc(/N=N/c2ccccc2)cc1,–,–,ED50 (HL-60 [3]): inactive
CC(C)c1ccc(C(C)C)c(/N=N/c2ccc(C(=O)O)cc2)c1,–,–,ED50 (HL-60 [3]): inactive
Cc1cccc(/N=N/c2ccc(C(=O)O)cc2)c1,–,–,ED50 (HL-60 [3]): inactive
CC1(C)CCC(C)(C)c2cc3c(cc21)CC/C3=C\c1ccc(C(=O)O)cc1,0.2,570,–
CC(C)(C)c1ccc(/C=C/c2ccc(C(=O)O)cc2)cc1,–,–,ED50 (HL-60 [3]): inactive
C/C(=C\c1ccc(C(=O)O)cc1)c1ccc(C)c(C)c1,–,–,ED50 (HL-60 [3]): inactive
CC1(C)CCC(C)(C)c2cc(C(=O)C(=O)c3ccc(C(=O)O)cc3)ccc21,140,3.9,–
CC(C)c1cc(/N=N/c2ccc(C(=O)O)cc2)cc(C(C)C)c1,410,0.22,–
CC1(C)CCSc2ccc(/N=N/c3ccc(C(=O)O)cc3)cc21,210,2.1,–
CCc1ccc(/N=N/c2ccc(C(=O)O)cc2)cc1CC,220,0.53,–
CC1(C)CCC(C)(C)c2cc(/C=C/c3ccc(C(=O)O)cc3)ccc21,0.5,260,–
CC1(C)CCC(C)(C)c2cc3oc(-c4ccc(C(=O)O)cc4)cc3cc21,1.3,120,–
CC1(C)CCC(C)(C)c2cc(/N=N/c3ccc(C(=O)O)cc3)ccc21,–,130,–
CC(C)(C)c1cccc(/N=N/c2ccc(C(=O)O)cc2)c1,400,0.36,–
CC1(C)CCC(C)(C)c2cc(/C(=C/c3ccc(C(=O)O)cc3)C(F)(F)F)ccc21,31,5.7,–
CC1(C)CCC(C)(C)c2cc3c(cc21)C=C(c1ccc(C(=O)O)cc1)C3,–,–,EC50 (HL-60 [4]): 6.6 nM
CC(C)c1ccc(/N=N/c2ccc(C(=O)O)cc2)cc1C(C)C,2.3,39,–
CCc1ccc(C2(C)OC2c2ccc(C(=O)O)cc2)cc1CC (stereo unspecified),–,–,ED50 (HL-60 [3]): inactive
C/C(=C\c1ccc(C(=O)O)cc1)c1ccc(C(C)C)c(C(C)C)c1,13,–,Relative activity (HL-60 [5]): 15

SMILES,EC50 (HL-60 [1]) [nM],Relative activity (HL-60 [2]),further results
CC1(C)CCC(C)(C)c2cc(CCc3ccc(C(=O)O)cc3)ccc21,130,2.7,–
CC1(C)CCC(C)(C)c2cc(C3(C)OC3c3ccc(C(=O)O)cc3)ccc21 (stereo unspecified),130,0.65,–
O=C(O)c1ccc(/N=N/c2cccc(C3CCCCC3)c2)cc1,130,0.68,–
CC(C)c1cccc(/N=N/c2ccc(C(=O)O)cc2)c1,380,0.29,–
CC(C)(C)c1cccc(/C=C/c2ccc(C(=O)O)cc2)c1,–,13,–
CC1(C)CCOc2ccc(/N=N/c3ccc(C(=O)O)cc3)cc21,130,3.5,–
CC1(C)CCC(C)(C)c2cc(C3OC3c3ccc(C(=O)O)cc3)ccc21 (stereo unspecified),4.3,22,–
CC(C)c1ccccc1/N=N/c1ccc(C(=O)O)cc1,–,–,ED50 (HL-60 [3]): inactive
O=C(O)c1ccc(/C=C/c2ccccc2)cc1,–,–,ED50 (HL-60 [6]): inactive
CC1(C)CCC(C)(C)c2cc(/N=[N+](\[O-])c3ccc(C(=O)O)cc3)ccc21,0.25,1960,–
CC(C)c1ccc(/N=N/c2ccc(C(=O)O)cc2)cc1,> 10000,<0.1,–
CC(C)c1ccc(/N=N/c2ccc(C(=O)O)cc2)c(C(C)C)c1,> 10000,<0.1,–
C/C(=C\c1ccc(C(=O)O)cc1)c1ccc2c(c1)C(C)(C)CCC2(C)C,2.5,90,–
CCc1ccc(/C(C)=C/c2ccc(C(=O)O)cc2)cc1CC,87,2.2,–
CC1=C(/C=C/C(C)=C/C=C/C(C)=C/C(=O)O)C(C)(C)CCC1 [TRETINOIN],2.4,100,–
CCc1cccc(/N=N/c2ccc(C(=O)O)cc2)c1,–,<0.1,ED50 (HL-60 [7]): inactive
C/C(=C\c1ccc(C(=O)O)cc1)c1ccc(C(C)(C)C)cc1,–,–,ED50 (HL-60 [3]): inactive
CC(C)(C)c1cccc(C2OC2c2ccc(C(=O)O)cc2)c1 (stereo unspecified),> 1000,< 0.01,–
O=C(O)c1ccc(/N=N/c2cccc(-c3ccccc3)c2)cc1,> 10000,<0.1,–
